Assay results gathered from unrelated publications.
Protocols differ between the studies behind these lines.
Kir1 channel protein: Kir1 channel protein (Aedes aegypti, UniProt L0EQS9)
MMP14: Matrix metalloproteinase-14 (MMP14, Homo sapiens, UniProt P50281)
BTK: Tyrosine-protein kinase BTK (BTK, Homo sapiens, UniProt Q06187)

| SMILES | target | read-out | mode | method | pH | setting | IC50 [µM] |
| --- | --- | --- | --- | --- | --- | --- | --- |
| O=S(=O)(c1ccc(F)cc1)N1CCN(c2ccnc(NCc3ccncc3)c2)CC1 | Kir1 channel protein | ion flux | inhibitor |  |  |  | 4 to 9 |
| Cc1cc(Cc2cc(C)cc(C(C)(C)C)c2O)c(O)c(C(C)(C)C)c1 | Sarcoplasmic/endoplasmic reticulum calcium ATPase 1 (ATP2A1, Oryctolagus cuniculus, UniProt P04191) | ATPase activity | inhibitor | absorbance | pH 7.3 |  | 3.6 |
| O=[N+]([O-])c1ccc(N2CCN(S(=O)(=O)c3ccc(F)cc3)CC2)cc1NCc1ccncc1 | Kir1 channel protein | ion current | inhibitor | patch clamp |  |  | 0.0497 |
| COc1cc2c(NC3CCN(C)CC3)nc(N3CCCN(C)CC3)nc2cc1OCCOCCN(C)C | Lysine-specific demethylase 4E (KDM4E, Homo sapiens, UniProt B2RXH2) | enzyme activity | inhibitor |  |  |  | > 57 |
| O=[N+]([O-])c1ccc(N2CCN(S(=O)(=O)c3ccc(F)cc3)CC2)cc1NCc1ccccn1 | Kir1 channel protein | ion flux | inhibitor |  |  |  | 0.8 |
| Cc1noc(-c2cc3cc(-c4nc(C(=O)NCc5ccccn5)[nH]c4C)ccc3[nH]2)n1 | MMP14 | enzyme activity | inhibitor |  |  |  | > 20 |
| COc1ccc2c(Oc3ccc4c(C(=O)Nc5ccccc5N)cccc4c3)ccnc2c1 | BTK | enzyme activity | inhibitor |  |  |  | > 0.5 |
| COc1ccc(F)cc1C(=O)NCc1ccc(-c2nn([C@@H](C)C(F)(F)F)c(N)c2C(N)=O)cc1 | BTK | phosphorylation in cells | inhibitor | western blot |  |  | 0.0042 |
| C=CC(=O)Nc1cc(Nc2nccc(Nc3cc(Cl)c(F)cc3C(C)(C)O)n2)c(OC)cc1N1CC[C@@H](N(C)C)C1 | Receptor tyrosine-protein kinase erbB-4 (ERBB4, Homo sapiens, UniProt Q15303) | enzyme activity | inhibitor |  |  | with preincubation | 0.704 |
| Cn1nc(C(=O)NCc2ccc(C(=O)O)cc2)cc1-c1ccc2[nH]c(-c3cccnc3)cc2c1 | MMP14 | enzyme activity | inhibitor |  |  |  | > 20 |
| Cc1cc(O)cc(C)c1C[C@H](NC(=O)[C@@H]1CCCN1C(=O)[C@H](CCCNC(=N)N)NC(=O)[C@H](CCCNC(=N)N)N(C)C(=O)CNC(=O)[C@@H](CO)NC(=O)CNC(=O)[C@H](Cc1cn(CCNC(=O)[C@H](Cc2ccc(O)cc2)NC(=O)[C@H](CC(C)C)NC(=O)C2OC2C(=O)O)nn1)NC(=O)CN1CCN(CC(=O)O)CCN(CC(=O)O)CCN(CC(=O)O)CC1)C(=O)N[C@H](C(=O)N[C@@H](CC(C)C)C(=O)O)C(C)(C)C (mixture of isomers) | Neurotensin receptor type 1 (NTSR1, Homo sapiens, UniProt P30989) | ligand displacement |  | radioligand |  |  | 0.087 |
| CN1CCN(c2ccc(Nc3ncc4cc(C#N)c(=O)n(C5CCCC5)c4n3)cc2)CC1 | BTK | enzyme activity | inhibitor |  |  |  | 0.421 |
| N#Cc1ccc(N2CCN(S(=O)(=O)c3ccc(F)cc3)CC2)cc1NCc1ccncc1 | Kir1 channel protein | ion current | inhibitor | patch clamp |  |  | 0.0276 |
| COc1ccc(F)cc1C(=O)NCc1ccc(-c2nn([C@@H](C)C(F)(F)F)c(N)c2C(N)=O)cc1 | BTK | phosphorylation in cells | inhibitor |  |  |  | 0.0039 |
| O=[N+]([O-])c1ccc(N2CCN(S(=O)(=O)c3ccc(F)cc3)CC2)cc1NCc1cccnc1 | Kir1 channel protein | ion current | inhibitor | patch clamp |  |  | 0.057 |
| Cc1noc(-c2cc3cc(-c4nc(C(=O)NCc5cccnc5)[nH]c4C)ccc3[nH]2)n1 | MMP14 | enzyme activity | inhibitor |  |  |  | > 20 |
| O=C1Nc2ccc(I)cc2/C1=C/c1cc(Br)c(O)c(Br)c1 | Protein-glutamine gamma-glutamyltransferase (TGM2, Homo sapiens, UniProt P21980) | enzyme activity | inhibitor |  |  |  | 50 |
